System: MS2 coat protein
Assay: apparent Kd, MS2 coat protein; higher = weaker binding; RNA-MaP array; FMN 200 µM where present
Method in brief: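 The apparent Kd is reported as the median of filtered per-cluster binding-curve fits. To get these curves, designs transcribed by stalled E. coli RNA polymerase on Illumina sequencing-chip clusters were titrated with SNAP-549-labelled MS2 coat protein from 0.7 or 1.5 nM, doubling to 3 µM. Titrations were run without and then with constant ligand in 100 mM Tris-HCl pH 7.5, 80 mM KCl, 4 mM MgCl2, BSA, DTT, yeast tRNA and Tween-20, and green signal was normalised to red-channel RNA signal and control-cluster median Fmax.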

[1] = designed as: OFF switch for flavin mononucleotide, no ligand
[2] = ligand present: flavin mononucleotide, designed as: OFF switch for flavin mononucleotide
[3] = designed as: ON switch for flavin mononucleotide, no ligand
[4] = ligand present: flavin mononucleotide, designed as: ON switch for flavin mononucleotide

Sequence	apparent Kd [1]	apparent Kd [2]	apparent Kd [3]	apparent Kd [4]
CAGUAUUGAGGAUAUACAUGAGGAUCACCCAUGUGUUCCAGCUAGGAAACUAGCAAAAGUAGAAGGCAGUACUG	21.6 nM	186 nM		
CAGUCUACAGGAUAUACAUGAGGAUCACCCAUGUGUAUCAACCUUCUGUGAUCCUCAUGUAGAAGGGUAGACUG	13.5 nM	10.9 nM		
CAGUCUACAGGAUAUACAUGAGGAUCACCCAUGUUUAUCAACCUUCAGUAAUCCACAUGUAGAAGGGUAGACUG	19.7 nM	21.4 nM		
CAGUCUACAGGAUAUACAUGAGGAUCACCCAUGUUUAUCAACUUUCAGUAAUCCAUAUGUAGAAGGGUAGACUG	23.9 nM	79.1 nM		
CAUAUAGUUUGAGGAUAUUCAUGCACUGUAUACGGAGAAGGCAAACUAUCAUGUGGACAUGAGGAUCACCCAUGUAGUGACCAG			54.2 nM	41 nM
CAUCCGGCAGGAUAUACAUGAGGAUCACCCAUGUCAGAAAGCAAAUUGUGCGACUCAGGUAGAAGGGUUGGACU	28.9 nM	34.2 nM		
CAUGUCCUCACAGGAUAUGCACCACUUUGUGGUGCAGAAGGGUGGAAACAUGAGGAUCACCCAUGUGGACAUGAUAUAUUUAAG			142 nM	24.8 nM
CAUUAACAUGAGGAUCACCCAUGUGAGGAUAUGAUAUUACUUGGACAGCUGUGGUCAAUCAGAAGGCACAUCUU	27.8 nM	32.9 nM		
CAUUAAUUCAUUAUAGUUAUUAUACAGGAUAUGUUACAUGAGGAUCACCCAUGUAUUCUUGGUAAACAGAAGGGUAUUUCUAGU	7.48 nM	8.5 nM		
CAUUUACAUGAGGAUCACCCAUGUUCUGGCGGGUCAGGAUAUAGAUCGGAUGCGUUCUGUCUAGAAGGGACAUGUU			72 nM	35.6 nM
CCAAGUUCGUAGGAUAUAGAUGCCUUAGGGCAAUUAGAAGGAUGGACAUGAGGAUCACCCAUGUCGGAUUCUGU		18 nM		
CCAAUGUAAGGAUAUGACAAUGGUAUCUUCGGAUACCAUUGUCAGAAGGUACAUGAGGAUCACCCAUGUACAAA	14.3 nM	16.6 nM		
CCAGGCGUAUAGGAUAUACGUGUCGAGUUCGCUGUAGAAGGAUACACAUGAGGAUCACCCAUGUUUGCCAGUGG	24.5 nM	21.2 nM		
CCAUAUAACUGAGGAUAUACUCACCACUAACAUGUAGAAGGCAGACAUGAGGAUCACCCAUGUGAUUUCUCAAUAUUAUACAUC	901 nM	658 nM		
CCAUGGAAUGUAGGAUAUGACUGACAAAGUCAGUUAGAAGGACAUGAGGAUCACCCAUGUAGGAAACAACCACAUAAACCAUGG	7.62 nM	6.97 nM		
CCAUGGCUGUAAGGAUAUCUCUGACAAAGUCAGAGAGAAGGUACAUGAGGAUCACCCAUGUGAGGAAAACCACAUUUGCCAUGG	9.46 nM	15.7 nM		
CCAUGUCUAUGAGGAUAUCCGAAUUAGCGUUUGACAACGAUGAGUUCUCCAGGAGAAGGCAUGGACAUGAGGAUCACCCAUGUA	29.6 nM	75.5 nM		
CCCACGAAAGUCGAACGAUGUAGCAGAAGGACAUGAGGAUCACCCAUGUCAGCUGUAACAGCCAUGUAGGAUAUGCUACAUCCC	5.24 nM	6.88 nM		
CCCAGAGAUGAGAAGGGACACGGGUGCUUUCUGACAUGAGGAUCACCCAUGUCAGGAUAUCAGCAUGGCGUCGGGAUGCCCGAC	7.24 nM	5.8 nM		
CCCGGCGUGACGCUACACCGAGAGCAGGAUAUUCCGCCGUGAUCUACAUGAGGAUCACCCAUGUGGAAGAAGGGCUACACAAAA	8.94 nM	37.5 nM		
CCCUCACAUGAGGAUCACCCAUGUUAGGAUAUCUACCAGGAGCUUUGAAUUGCCCAACGGAGAAGGAACGUGCA	16.9 nM	17.4 nM		
CCCUGAGAUUGGUUAAUUGGCUGAUAGGAUAUCCUCGGACAUGAGGAUCACCCAUGUUAACUAUUGGAGAAGGGUCAGCGAAAG			607 nM	90.2 nM
CCCUUUAGAAAAGGGACAUGAGGAUCACCCAUGUAGGCUGCACAGGAUAUCGAUCGGAGGCGGUACGAGAAGGGUGAUGUCAUU			58.3 nM	72.1 nM
CCGAAUAUGCAGGAUAUCGUAUCGGAGACGAUACGAGAAGGGCAAACAUGAGGAUCACCCAUGUUCCUUAACGG	19.1 nM	22.5 nM		
CCGAGGCAAAUAAAACAUGAGGAUCACCCAUGUGAGUCUCAUGAGGAUAUGCAGGUCAAAGACUUGCAGAAGGCAUGGCUUCGG			1190 nM	146 nM
CCGAGUGGCGUACAGGAUAUGUUGCGUGGAACAUGAGGAUCACCCAUGUAUUUGCUCCUGCAUACGCAGAAGGGUGCGUCCUGGG			52.9 nM	17.4 nM
CCGAUGAUAGGACAGGAUAUGACUGUCGUCACAUGAGGAUCACCCAUGUCCCGGCAAUGCCACCGUUAGAAGGGUCCCAUCUCGG			19.1 nM	16.3 nM
CCGAUGAUAGGACAGGAUAUGACUGUCGUCACAUGAGGAUCACCCAUGUCCCGGCAAUGCCACCGUUAGAAGGGUCCUAUCUCGG			13.1 nM	13 nM
